# Compound activity from PubChem.
# ABCB1 inh: ABCB1 efflux pump inhibitors, primary screen, cell-based, multiplex, flow cytometry, ABCG2 counter-screen | AID 1326, 2008 | inhibition, % at 6.6 µM | 190,000 compounds, 0.067% hits | CCRF-Adr cells, JC-1 efflux | ATP-dependent translocase ABCB1 (Homo sapiens), P08183; in the data active = inhibition above about 40%;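 note: 0% = vehicle and 100% = reference inhibitor; higher value means more JC-1 retained so stronger ABCB1 efflux block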
# L major viab: Leishmania major promastigote growth inhibition, primary screen; Leishmania major promastigotes, resazurin fluorescence viability; inhibition, % at 10 µM; 200,000 compounds, 9% hits; AID 1063, 2008; in the data active = inhibition above about 50%;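 note: promastigotes grown with compound for 44 hours at 28 °C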
# ABCG2 inh: ABCG2 efflux pump inhibitors, primary screen, multiplex with ABCB1, IgMXP3 cells, flow cytometry | JC-1 efflux | inhibition, % at 6.6 µM | 190,000 compounds, 0.1% hits;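 active = inhibition above 80%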;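 note: 0% = DMSO and 100% = nicardipine control wells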
# Target sequence (Q9UNQ0 whole entry, looked up): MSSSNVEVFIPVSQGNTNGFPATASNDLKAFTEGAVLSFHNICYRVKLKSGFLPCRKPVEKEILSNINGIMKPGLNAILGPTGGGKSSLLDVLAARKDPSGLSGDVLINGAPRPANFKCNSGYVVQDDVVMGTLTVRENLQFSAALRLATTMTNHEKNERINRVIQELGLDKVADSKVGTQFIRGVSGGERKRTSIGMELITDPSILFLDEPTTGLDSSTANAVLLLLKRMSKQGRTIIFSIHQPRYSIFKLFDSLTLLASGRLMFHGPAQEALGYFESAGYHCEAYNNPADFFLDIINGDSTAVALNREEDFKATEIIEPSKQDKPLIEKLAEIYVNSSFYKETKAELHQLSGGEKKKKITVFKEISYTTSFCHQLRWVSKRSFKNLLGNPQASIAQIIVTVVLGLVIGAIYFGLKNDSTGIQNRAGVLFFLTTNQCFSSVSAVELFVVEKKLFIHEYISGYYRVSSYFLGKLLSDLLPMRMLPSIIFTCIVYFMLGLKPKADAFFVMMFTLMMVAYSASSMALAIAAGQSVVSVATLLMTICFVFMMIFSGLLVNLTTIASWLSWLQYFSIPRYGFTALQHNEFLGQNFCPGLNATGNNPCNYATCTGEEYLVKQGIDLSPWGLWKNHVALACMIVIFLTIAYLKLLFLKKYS
#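 Test system: IgMXP3 (ABCG2) plus far-red-tagged CCRF-Adr (ABCB1) cells / Amount: 3 million cells/mL in well / Reagent: JC-1 transporter substrate / Timing: 10 min compound exposure, 25 °C / Signal: flow cytometry, 530 nm JC-1 signal / Read-out: percent efflux inhibition, scaled nicardipine 100% to DMSO 0% / Benchmarks: nicardipine as high control, DMSO as low control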
# WT yeast gro inh: growth inhibition of WT strain, primary screen, mitochondrial fusion inhibitor project, WT and mutant strains, chemical genetic. AID 1362, 2008. inhibition, % at 10 µM. 190,000 compounds, 2.1% hits. mitochondrial fusion phenotypic screen; in the data active = inhibition above about 58%; tested in S. cerevisiae
# RAM network inh: inhibitors of the yeast RAM network, primary screen, dse1pr::URA3 reporter, 5-FOA selection; 190,000 compounds, 1.8% hits; inhibition, % at 50 µM; S. cerevisiae dse1pr::URA3 reporter, 5-FOA growth OD615, 2 d; analog-sensitive cbk1-as2 kinase mutant strain;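 active = inhibition above a set limit, 3 SD over mean compound inhibition, cut at about 8.4% in these data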;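 note: 0% = DMSO-only wells with no growth and 100% = 10 µM 1-NA-PP1 full growth; inhibition rescues growth on 5-FOA so higher OD means more RAM inhibition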
# RAM efflux-def: 5-FOA growth of efflux-deficient control yeast, dose response, counter-screen for RAM network inhibitor project, S. cerevisiae, OD615; S. cerevisiae efflux-deficient reporter strain, 5-FOA growth OD615, 2 days; 1,200 tested, under 10 active; AID 1305, 2008; max inhibition, %; shares compounds with RAM network inh; call rule not given here;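 note: plate controls were vehicle for no effect and reference inhibitor for full effect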
# Starred values were filed as active, the others as inactive; . = no result shown. The list is not random: actives were taken first. Their share in the collection is about 12%.
SMILES,ABCB1 inh,L major viab,ABCG2 inh,WT yeast gro inh,RAM network inh,RAM efflux-def
CCCn1c(=O)c(C(=O)Nc2ccccc2C(=O)OC)c(O)c2ccccc21,0.4,-6.8,1.6,-19.2,14.5*,1.9
CCOC(=O)C1(CCOc2ccccc2)CCN(C(=O)c2ccc(-n3cccn3)cc2)CC1,7.5,17.2,11.8,42.8,18.7*,1.2
CC(=O)Nc1ccc(C(=O)CSc2nccc(=O)[nH]2)cc1,1.8,44.3,4.7,8.9,2.5,.
Cn1nnnc1SCc1csc(Nc2ccccc2)n1,0.1,-2.7,0.6,17.9,0.8,.
CSc1ccc(Cl)c(C(=O)OCC(=O)Nc2ccccc2OC(F)F)c1,0.5,-4.2,10.0,8.8,15.9*,3.3
N/C(=N\c1nc2c(c(=O)[nH]1)CCCC2)Nc1ccccc1,0.2,7.4,0.9,26.7,2.0,.
CCOc1cc(S(=O)(=O)Nc2ccc(CC)cc2)ccc1Cl,0.5,4.8,1.6,25.0,14.3*,0.8
Cc1c(-c2nc(N)nc(Nc3ccc(F)cc3)n2)oc2ccccc12,-0.4,7.6,6.7,1.4,2.7,.
COc1ccc(OC)c(NC(=O)CSCc2cnn(-c3ccccc3)c2-n2cccc2)c1,1.2,10.8,9.2,26.8,16.3*,2.8
COc1cc(OC)cc(C(=O)N[C@H](C(=O)NCc2cccs2)C(C)C)c1,1.3,9.7,1.9,7.7,0.8,.
COC(=O)c1c(NC(=O)c2ccccc2)sc(C(=O)c2ccccc2)c1C,-0.4,15.5,0.2,-17.3,3.9,.
O=C(CC(=O)Nc1ccccn1)Nc1ccccn1,1.9,-2.7,9.9,-13.0,0.8,.
O=C(CN(C(=O)c1cc2c(s1)CCC2)C1CCCC1)NCc1cccs1,0.2,21.7,0.0,2.6,0.4,.
Fc1ccc(C2CC(c3cccs3)=NN2c2ccccc2)cc1 (stereo not drawn),0.1,15.7,-0.2,57.3,12.0*,2.1
CCCC1S/C(=N/N=C/c2ccc(OC)cc2)N(Cc2ccccc2)C1=O (stereo not drawn),0.8,10.8,9.8,7.5,14.9*,3.3
Cc1sc2nc(C(C)C)nc(SCC(=O)N3CCN(C(=O)c4ccco4)CC3)c2c1C,2.2,27.3,1.1,19.8,1.8,.
COc1ccc(CCN2C(=O)/C(=C\c3ccco3)SC2=S)cc1OC,0.0,0.3,1.0,2.4,11.9*,2.6
CCOC(=O)C1(CCc2ccccc2)CCN(C(=O)c2occc2C)CC1,3.2,29.6,5.2,4.8,0.7,.
Cc1cc2c(c(=O)o1)C(C13C=CC(CC1)C3)C(C#N)=C(N)O2 (stereo not drawn),0.2,-1.3,5.0,-3.8,0.2,.
O=C(Nc1ccc(Br)cc1)c1cccc(S(=O)(=O)Nc2cnc3ccccc3c2)c1,-0.2,-9.4,-0.7,-23.3,15.2*,2.2
CC(C)N(CCc1ccncc1)C(=O)Nc1ccc(F)cc1,0.4,-3.8,0.5,-9.7,1.3,.
CSCc1ccc(C(=O)Nc2ccc(C(N)=O)cc2)cc1,0.3,-2.2,14.9,-1.5,4.4,.
Cc1cc(SCC(=O)c2cc(C)n(C)c2C)nc2ccccc12,1.0,-1.2,23.8,2.8,2.2,.
CCCN(CCC)C(=O)c1ccc2c(=O)n(Cc3ccco3)c(=S)[nH]c2c1,-0.3,19.9,-0.4,-2.3,25.2*,1.1
CCOc1ccc(NS(=O)(=O)c2ccc(NC(=S)NC(=O)CC(C)C)cc2)cc1,4.3,98.2*,22.5,79.5*,12.1*,2.4
SMILES,ABCB1 inh,L major viab,ABCG2 inh,WT yeast gro inh,RAM network inh,RAM efflux-def
N#C/C(=C\c1cn(CCOc2ccccc2)c2ccccc12)C(=O)NCC1CCCO1 (stereo not drawn),1.9,22.9,12.3,-4.5,15.5*,3.3
COc1ccc(NC(=O)Cn2c(=O)n(-c3ccc(OC)cc3OC)c(=O)c3c(C)c(C)sc32)cc1,2.2,5.4,-0.6,-6.5,2.3,.
CCCOc1ccc2c(CC)cc(=O)oc2c1C,0.5,-1.2,1.3,16.6,1.5,.
COc1ccc(CC(=O)NNC(=O)CSc2ccc(C)cc2)cc1,0.1,-3.6,0.1,4.9,1.1,.
CCCCCCN1C=C/C(=C\C=C(C#N)C#N)c2ccccc21,-1.0,8.0,-4.2,46.5,16.7*,3.6
COc1ccc(Cl)cc1C(=O)NNC1CC(=O)N(Cc2ccc(Cl)cc2)C1=O (stereo not drawn),0.4,-4.4,4.7,0.6,0.4,.
Cc1ccc(NC(=O)c2oc3ccc(S(=O)(=O)N4CCC5(CC4)OCCO5)cc3c2C)cc1C,-2.3,14.5,-13.5,12.9,12.4*,1.4
Cc1ccnc(NS(=O)(=O)c2ccc(NC(=O)c3ccc4c(c3)OCCO4)cc2)n1,0.2,-5.9,-0.3,-5.7,1.7,.
CC(OC(=O)c1ccccc1NS(=O)(=O)c1cccc(C(F)(F)F)c1)C(=O)N(C)Cc1ccccc1 (stereo not drawn),5.1,6.7,37.4,29.3,12.6*,2.4
O=C(N/N=C/c1ccc(-c2cccc([N+](=O)[O-])c2)o1)[C@H]1C[C@@H]1c1ccccc1,0.6,8.3,-2.3,22.2,2.4,.
CCOC(=O)CCCSc1nc(-c2ccc3c(c2)OCO3)cc(C(F)(F)F)c1C#N,-0.3,-1.6,1.9,-0.6,14.1*,1.9
COc1ccc(-c2nnc(SC(C)C(=O)Nc3cccc(Cl)c3)o2)cc1 (stereo not drawn),2.3,-4.3,43.0,33.0,14.6*,1.7
CCCCCCCCNC(=O)/C(C#N)=C/c1ccc(SC)cc1,4.1,1.5,27.2,-12.2,12.5*,3.3
CCCNC(=O)NC1CCCc2ccccc21 (stereo not drawn),0.4,-7.6,-1.2,3.4,1.7,.
O=C(CSc1nnc(SCc2ccc(Cl)cc2)s1)c1ccc2c(c1)OCO2,-3.1,-4.8,-11.7,18.9,16.3*,1.8
CCn1nnnc1SCC(=O)Nc1nnc(C(C)C)s1,-0.1,3.3,0.0,-1.9,0.7,.
COc1ccc(CCNC(=O)c2cc3c(C)nccc3[nH]c2=O)cc1OC,0.3,11.1,1.9,10.3,2.2,.
O=C(Nc1ccccc1N1CCN(c2ccc(F)cc2)CC1)c1ccccc1,-0.2,-5.1,0.2,-16.2,0.7,.
COc1ccccc1/C=C/C(=O)OCC(=O)Nc1ccccc1Sc1ccccc1,0.2,-5.5,2.9,20.4,15.5*,3.4
CCCCN(CCCC)c1nc2ccccc2nc1C(C#N)C(=O)NCCCOC (stereo not drawn),1.9,8.9,9.4,14.6,14.8*,5.2
